Screening results (PubChem BioAssay)
AI-2 QS mod = Vibrio harveyi AI-2 quorum sensing modulation | Vibrio harveyi JMH597 AI-2 luminescence/OD600 ratio, 9 h; hits give low values; strain lacks LuxN and CqsS sensors; 0 = neutral-control median | activity change, % at 7.5 µM | 300,000 tested, 0.4% active; in the data active = activity change below about -75%, passing the limit was not always enough; inconclusive = no clear call, values can overlap the other calls;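 also: luminescence divided by OD600 gain over 9 h not by final OD600 alone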
KCNQ1 act = human KCNQ1 channel potentiation or activation | CHO-K1 KCNQ1, thallium flux FluxOR fluorescence; hits give high values | 310,000 tested, 0.35% active | AID 2648 | B-score at 10 µM;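 active = fluorescence ratio B-score, a plate-corrected score, at least three library SD, with initial intensity B-score within 5 SD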
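Assay system: CHO-K1 cells stably expressing KCNQ1; Medium: assay buffer with matched DMSO; Also added: K+/Tl+ depolarizing stimulus; Dosing: single dose; Timing: dye 90 min, compound 20 min, room temperature; Measured by: kinetic FluxOR thallium fluorescence, 10-s 1-Hz baseline, 110-s post-stimulus read; Read-out: peak-minus-minimum fluorescence over initial fluorescence, negative-control normalized, B-scored.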
Cl transport mod = modulates chloride dependent transport by human KCC2; KCC2 cells, thallium flux FluoZin-2 fluorescence; B-score of Tl+ flux slope (higher = more flux/activation; lower = inhibition) at 10 µM; 190,000 tested, 2.2% active; AID 1456;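 active = thallium flux slope and its plate-corrected score both differing from the plate sample mean at a set confidence after two filtering rounds, in either direction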;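 also: slope of fluorescence scaled to starting intensity during 10 to 20 s after thallium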
KCNQ1 block = inhibitors of human KCNQ1 potassium channel; P51787; CHO-K1 KCNQ1, FluxOR thallium flux fluorescence; hits give high values; B-score at 10 µM; 310,000 tested, 1.3% active;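 active = compounds whose thallium flux B-score, printed positive for inhibition, exceeds three library SD while starting fluorescence stays within three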;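 also: channel opened by potassium depolarization with thallium stimulus after 20 min compound exposure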
hERG protect = shields human hERG channel from block by proarrhythmic agents; AID 1511; activation (rescue from dofetilide block), less the hit threshold, % at 10 µM; Q12809; CHO-hERG, FluxOR thallium flux, dofetilide IC70 present; 310,000 tested, 0.51% active;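 active = activation above the mean of controls blocked by dofetilide plus 5 SD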;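 also: thallium influx through hERG after potassium depolarization seen as dye fluorescence rise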
Mot1-301 SUMO = blocks SUMOylation pathway, rescuing yeast Mot1-301 growth; S. cerevisiae Mot1-301 growth rescue, ATP luminescence, 38.5C; percent above DMSO median, 100 means doubled; growth rescue, % at 18.8 µM; 320,000 tested, 1% active;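 active = every valid replicate shows activation above 250% relative to neutral control wells; inactive = the rest, any valid replicate at or below 250%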
Hits are given with their value; i = inactive; ? = inconclusive; nt = no result given. This is a sample that favours compounds with a hit; in the whole collection about 4.2% have one here.

SMILES	AI-2 QS mod	KCNQ1 act	Cl transport mod	KCNQ1 block	hERG protect	Mot1-301 SUMO
CCOC(=O)c1c(S(=O)(=O)NCC(=O)N2CCN(c3ccc(F)cc3)CC2)c(C)n(C)c1C	i	i	nt	i	i	i
COc1ccccc1CNC(=O)Cn1cc([N+](=O)[O-])ccc1=O	i	i	nt	i	i	i
COC(=O)c1cc(NC(=O)c2ccccc2)c(=O)oc1C/C=N\OCc1ccc(Cl)cc1Cl	i	i	i	13	i	i
COc1ccc(NC(=O)CSc2nccn2-c2ccccc2)c(OC)c1	i	i	i	i	i	i
Cc1ccc(N2CC(C(=O)N3CCOCC3)CC2=O)cc1Cl (stereo not drawn)	i	i	nt	i	i	i
C=CCN(CC=C)C(=S)NC(=O)c1ccc([N+](=O)[O-])cc1	i	10	46	i	42	i
S=C(NCc1ccccc1)Nc1cccc(Cl)c1	-78	i	i	i	i	i
CCCN(C(=O)CCl)C1=CCCCC1	i	i	nt	i	i	i
O=C(Nc1ccc(F)cc1)c1nc(S(=O)(=O)Cc2ccccc2)ncc1Cl	i	i	nt	i	i	i
Cc1nnc(Sc2cc(NCCCO)c([N+](=O)[O-])c3nonc23)s1	i	i	i	10	i	nt
CC(=O)n1cc(N(C(=O)CCl)c2ccccc2)c2ccccc21	i	i	i	i	i	i
CC1(C)Cc2c(C#N)c(NC3CCCCC3)nc(-c3ccco3)c2CO1	i	i	i	6	i	i
CC(/C=C1\SC(=S)N(c2ccc(C(=O)O)cc2)C1=O)=C\c1ccccc1	i	i	i	i	5.1	i
CC(C)(C)n1nnnc1C(c1cccs1)N(Cc1ccccc1)Cc1ccco1 (stereo not drawn)	i	i	i	9	i	nt
CC(C)(C)c1ccc(Oc2ccc(N)cn2)cc1	i	21	i	i	i	i
COc1ccc(/C=N/NC(=O)c2cccc(C(=O)N/N=C/c3ccc(OC)cc3)n2)cc1	i	i	nt	i	i	306
CC1c2ccsc2CCN1S(=O)(=O)c1cccs1 (stereo not drawn)	i	i	i	i	i	i
COc1ccc(CNC(=O)c2cc3ccccc3oc2=O)cc1	i	i	nt	i	i	i
CCOc1cc(/C=C2\N=C(SCC)SC2=O)cc([N+](=O)[O-])c1OC(C)=O	i	i	nt	8	i	i
CC(C)NC(=O)CN1C(=O)c2cccc3cccc1c23	i	i	nt	i	i	i
CC(C)CNC(=S)NC(=O)c1ccccc1Cl	i	i	50	i	i	i
Cc1ccc(-c2csc(NC(=O)CSc3nc(C)cc(=O)[nH]3)n2)cc1	i	i	-4.2	i	i	i
COc1ccccc1N1C(=O)C2C(C(=O)c3ccccc3)=NN(c3ccccc3)C2C1=O (stereo not drawn)	i	i	i	6	i	i
COc1ccccc1Nc1ccc(C(=O)NCc2cccs2)cn1	i	i	i	i	i	i
COc1ccc(Cc2nc(-c3ccc(Br)cc3)no2)cc1	-76	nt	i	nt	nt	i
SMILES	AI-2 QS mod	KCNQ1 act	Cl transport mod	KCNQ1 block	hERG protect	Mot1-301 SUMO
CCCC1=Nc2cc(C(=O)N3CCN(c4ccccn4)CC3)ccc2Sc2ccc(C)cc21	i	i	nt	7	i	i
CC(=O)Nc1ccc(S(=O)(=O)N2CCN(Cc3csc(C)n3)CC2)cc1	i	i	nt	i	i	i
O=C(NN=C1c2ccccc2-c2ccccc21)c1ccccc1Br	i	i	14	i	i	i
N#CC1=C(N)SC(N)=C(C#N)C1c1ccc(C(F)(F)F)cc1	i	53	i	i	i	i
CCCc1cc(-c2[nH]ncc2-c2ccc(C(=O)OCC)o2)c(O)cc1O	i	i	i	i	i	i
CC1=C/C(=N\NC(=S)Nc2cccnc2)CC(C)(C)C1	i	i	15.6	i	i	nt
O=c1oc2ccccc2c2nccnc12	i	i	i	i	i	324
